Measurements collected from several papers.
Compare with care: the assays were run in different laboratories.
Cell line: HeLa
Effect on: cell growth or viability

| Structure (SMILES) | method | time | IC50 [µM] |
| --- | --- | --- | --- |
| CC(C)CCOc1cc(C(=O)C[n+]2cn(C)c3ccccc32)c(OCCC(C)C)c2ccccc12 | MTT | 24 h | 13.9 |
| COc1cccc(Nc2nc(-c3ccncc3)nc3c2CNCC3)c1 | MTT |  | 23.2 |
| O=Cc1cccc(NC(=O)Cn2cc(COc3ncnc4[nH]cnc34)nn2)c1 | MTT |  | 22.1 |
| Fc1ccc(NC(=S)N/N=C/c2cccc3cc4ccccc4nc23)cc1 | MTT | 48 h | 18.4 |
| CN(C)c1ccc(Nc2nc(-c3ccncc3)nc3c2CC(N)CC3)cc1 (stereo not shown) | MTT |  | 38.2 |
| COc1cccc2c1C(=O)c1c(O)c3c(c(O)c1C2=O)C[C@@](O)(C(=O)CO)C[C@@H]3O[C@H]1C[C@H](N)[C@H](O)[C@H](C)O1 | MTT | 48 h | 0.51 |
| CC(C)CCOc1cc(C[n+]2c(C(C)C)n(CCC(C)C)c3ccccc32)c(OCCC(C)C)c2ccccc12 | MTT | 24 h | 6.8 |
| COc1cccc2c1C(=O)c1c(O)c3c(c(O)c1C2=O)C[C@@](O)(C(=O)CO)C[C@@H]3O[C@H]1C[C@H](N)[C@H](O)[C@H](C)O1 | MTT | 75 h | 0.27 |
| COc1cc([C@@H]2c3cc4c(cc3[C@@H](O[C@@H]3O[C@@H]5CO[C@@H](C)O[C@H]5[C@H](O)[C@H]3O)[C@H]3COC(=O)[C@H]23)OCO4)cc(OC)c1O | MTT | 48 h | 3.9 |
| CSc1ccccc1-c1cc(C(N)=O)c2[nH]c3c(c2c1)CC(N)CC3 (stereo not shown) |  |  | 1.46 |
| Cc1cc2c(cc1C)[n+](Cc1cc(OCCC(C)C)c3ccccc3c1OCCC(C)C)cn2CCC(C)C | MTT | 24 h | 8.9 |
| Cc1ccc(NC(=O)Cn2cc(COc3ncnc4[nH]cnc34)nn2)c(C)c1 | MTT |  | 21.4 |
| CCC(=CCc1c(O)cc2c(c1O)C(=O)C[C@H](c1ccccc1O)O2)CC | MTT |  | 37.4 |
| CC(=O)O[C@H]1C(=O)[C@@]2(C)[C@H]([C@H](OC(=O)c3ccccc3)[C@]3(O)C[C@H](OC(=O)[C@H](O)[C@@H](NC(=O)c4ccccc4)c4ccccc4)C(C)=C1C3(C)C)[C@]1(OC(C)=O)CO[C@@H]1C[C@@H]2O | MTT | 48 h | 15.8 |
| CNC(=S)N/N=C/c1cccc2cc3ccccc3nc12 | MTT | 48 h | 21.8 |
| Cc1cccc(NC(=O)Cn2cc(COc3ncnc4[nH]cnc34)nn2)c1 | MTT |  | 28.6 |
| Cc1sc2c(c1C)C(c1ccc(Cl)cc1)=N[C@@H](CC(=O)NCCCCNC(=O)COc1cccc3c1C(=O)N(C1CCC(=O)NC1=O)C3=O)c1nnc(C)n1-2 (stereo partly shown) | CCK-8 | 72 h | > 10 |
| CC(C)CCOc1cc(C[n+]2c(-c3ccc(F)cc3)n(CCC(C)C)c3ccccc32)c(OCCC(C)C)c2ccccc12 | MTT | 24 h | 9.4 |
| COc1cccc(NC(=S)N/N=C/c2cccc3cc4ccccc4nc23)c1 | MTT | 48 h | 46.8 |
| CCC(=CCc1c(O)cc2c(c1O)C(=O)CC(c1ccc(O)cc1)O2)CC (stereo in doubt) | MTT | 48 h | 19.1 |
| CC(C)CCOc1cc(C[n+]2c(-c3ccccc3)n(CCC(C)C)c3ccccc32)c(OCCC(C)C)c2ccccc12 | MTT | 24 h | 7.3 |
| S=C(N/N=C/c1cccc2cc3ccccc3nc12)Nc1ccccc1 | MTT | 48 h | 28.3 |
| COC(C)c1n(CCC(C)C)c2ccccc2[n+]1Cc1cc(OCCC(C)C)c2ccccc2c1OCCC(C)C (stereo not shown) | MTT | 24 h | 5.7 |
| CSc1ccccc1-c1ccc(C(N)=O)c2[nH]c3c(c12)CC(N)CC3 (stereo not shown) |  |  | 0.21 |
| CC(C)CCOc1cc(C[n+]2cn(CCC(C)C)c3cc(-c4ccccc4)c(-c4ccccc4)cc32)c(OCCC(C)C)c2ccccc12 | MTT | 24 h | 11.2 |
| CN1C(=O)C(=O)c2cc3c(c4c2c1cc1ccccc14)OCO3 | MTT | 75 h | 56.9 |
| CC(C)CCOc1cc(C[n+]2cn(CCC(C)C)c3cc(Br)c(Br)cc32)c(OCCC(C)C)c2ccccc12 | MTT | 24 h | 7.2 |
| COc1cccc(-c2cc(NCc3ccc4c(c3)OCO4)nc(N)n2)c1 | CCK-8 | 72 h | 0.188 |
